Data from ChEMBL document CHEMBL1944524, “Synthesis and structure-activity relationship of 5-pyridazin-3-one phenoxypiperidines as potent, selective histamine H(3) receptor inverse agonists” (Bioorg Med Chem Lett, 2012).

Legend:
Histamine H3 receptor [1] = biological target: Histamine H3 receptor (Homo sapiens, UniProt Q9Y5N1); assay: Displacement of [3H]N-alpha-methylhistamine from human histamine H3 receptor expressed in CHO cells; assay type: cell-based
Histamine H3 receptor [2] = biological target: Histamine H3 receptor (Rattus norvegicus, UniProt Q9QYN8); assay: Displacement of [3H]N-alpha-methylhistamine from rat histamine H3 receptor expressed in CHO cells; assay type: cell-based
Sequence of Histamine H3 receptor (Rattus norvegicus, UniProt Q9QYN8) (Q9QYN8 whole entry): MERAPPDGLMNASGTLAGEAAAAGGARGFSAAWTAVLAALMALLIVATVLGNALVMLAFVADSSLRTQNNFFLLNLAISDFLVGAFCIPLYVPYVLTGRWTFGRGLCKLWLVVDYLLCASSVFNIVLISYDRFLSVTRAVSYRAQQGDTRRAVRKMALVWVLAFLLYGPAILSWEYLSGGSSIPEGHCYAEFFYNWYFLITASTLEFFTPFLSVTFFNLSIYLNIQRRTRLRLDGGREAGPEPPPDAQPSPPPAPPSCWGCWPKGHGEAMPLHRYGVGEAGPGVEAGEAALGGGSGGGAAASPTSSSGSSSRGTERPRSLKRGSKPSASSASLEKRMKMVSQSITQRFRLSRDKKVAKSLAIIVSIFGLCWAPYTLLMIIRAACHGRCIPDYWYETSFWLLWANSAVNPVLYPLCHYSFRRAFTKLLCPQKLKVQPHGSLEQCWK

[3] = Half life in dog liver microsomes; assay type: ADME, Canis lupus familiaris, Microsome
In short: (§1)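 Stability in liver microsomes from rat, dog or human; half-life (min) determined.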

[4] = Cmax in po dosed rat; assay type: ADME, organism-based; parameters: route oral; settings: in vivo
Rattus norvegicus [5] = assay: Cmax in po dosed rat assessed as 5-[4-(1-cyclobutyl-piperidin-4-yloxy)-phenyl]-6-methyl-2H-pyridazin-3-one level; assay type: ADME, organism-based; parameters: route oral; settings: in vivo
[6] = AUC in po dosed rat; assay type: ADME, organism-based; settings: plasma
Rattus norvegicus [7] = assay: AUC in po dosed rat assessed as 5-[4-(1-cyclobutyl-piperidin-4-yloxy)-phenyl]-6-methyl-2H-pyridazin-3-one level; assay type: ADME, organism-based, Plasma; settings: in vivo
[8] = Inhibition of cytochrome P450; assay type: ADME
In short: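 CYP inhibition assessed against 5 CYP isoforms; IC50 determined.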

[9] = Oral bioavailability in rat; assay type: ADME, organism-based; settings: in vivo
In short: (§2)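 Rat PK study, dosed 1 mg/kg iv plus 10 or 5 mg/kg po. iv vehicle 3% DMSO, 30% solutol, 67% phosphate buffered saline; oral vehicle 50% Tween 80, 40% propylene carbonate, 10% propylene glycol.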

[10] = Half life in human liver microsomes; assay type: ADME, Microsome; in short: as §1
[11] = Half life in rat liver microsomes; assay type: ADME, Microsome; in short: as §1
[12] = Half life in rat at 1 mg/kg, iv; assay type: ADME, organism-based; parameters: dose 1 mg/kg, route intravenous; settings: in vivo; in short: as §2
[13] = biological target: Voltage-gated inwardly rectifying potassium channel KCNH2 (Homo sapiens, UniProt Q12809); assay: Inhibition of human ERG by patch clamp assay
Sequence of Voltage-gated inwardly rectifying potassium channel KCNH2 (Q12809 whole entry): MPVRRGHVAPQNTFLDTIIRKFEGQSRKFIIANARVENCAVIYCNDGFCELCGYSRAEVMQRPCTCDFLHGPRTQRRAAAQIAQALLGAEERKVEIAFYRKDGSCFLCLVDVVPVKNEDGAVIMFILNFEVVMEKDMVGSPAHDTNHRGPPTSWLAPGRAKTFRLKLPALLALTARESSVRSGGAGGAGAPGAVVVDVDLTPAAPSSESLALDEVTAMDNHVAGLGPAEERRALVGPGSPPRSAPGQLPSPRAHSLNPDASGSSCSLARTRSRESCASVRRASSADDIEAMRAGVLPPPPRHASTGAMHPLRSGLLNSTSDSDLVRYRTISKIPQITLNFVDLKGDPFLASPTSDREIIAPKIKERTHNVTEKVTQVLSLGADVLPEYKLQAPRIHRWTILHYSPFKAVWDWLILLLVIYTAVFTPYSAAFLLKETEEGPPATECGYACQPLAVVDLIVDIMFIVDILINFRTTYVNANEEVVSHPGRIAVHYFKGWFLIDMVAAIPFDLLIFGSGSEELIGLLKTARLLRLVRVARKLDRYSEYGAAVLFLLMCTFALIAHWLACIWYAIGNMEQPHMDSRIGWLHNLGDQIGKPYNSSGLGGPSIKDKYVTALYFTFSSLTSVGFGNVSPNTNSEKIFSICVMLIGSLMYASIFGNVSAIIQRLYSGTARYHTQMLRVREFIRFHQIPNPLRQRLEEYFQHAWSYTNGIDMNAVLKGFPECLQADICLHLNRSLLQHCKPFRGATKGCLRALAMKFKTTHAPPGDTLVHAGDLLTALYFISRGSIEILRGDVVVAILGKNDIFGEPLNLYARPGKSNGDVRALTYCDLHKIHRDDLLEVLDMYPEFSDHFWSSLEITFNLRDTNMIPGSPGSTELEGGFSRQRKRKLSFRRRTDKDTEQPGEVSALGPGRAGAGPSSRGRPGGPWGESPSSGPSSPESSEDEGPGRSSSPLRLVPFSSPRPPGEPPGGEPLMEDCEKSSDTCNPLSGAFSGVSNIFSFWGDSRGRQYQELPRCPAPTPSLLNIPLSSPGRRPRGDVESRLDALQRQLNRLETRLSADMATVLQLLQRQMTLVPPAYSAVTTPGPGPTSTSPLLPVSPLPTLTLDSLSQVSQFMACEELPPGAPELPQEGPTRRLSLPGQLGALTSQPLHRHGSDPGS

[14] = Volume of distribution in rat at 1 mg/kg, iv; assay type: ADME, organism-based; parameters: dose 1 mg/kg, route intravenous; settings: in vivo; in short: as §2
[15] = Tmax in rat at 5 mg/kg, po; assay type: ADME, organism-based; parameters: dose 5 mg/kg, route oral; settings: in vivo; in short: as §2
[16] = AUC in rat at 5 mg/kg, po; assay type: ADME, organism-based; parameters: dose 5 mg/kg, route oral; settings: plasma; in short: as §2
[17] = Oral bioavailability in rat at 5 mg/kg; assay type: ADME, organism-based; settings: in vivo; in short: as §2
[18] = Cmax in rat at 5 mg/kg, po; assay type: ADME, organism-based; parameters: dose 5 mg/kg, route oral; settings: in vivo; in short: as §2
[19] = Clearance in rat at 1 mg/kg, iv; assay type: ADME, organism-based; parameters: dose 1 mg/kg, route intravenous; settings: in vivo; in short: as §2
[20] = Ratio of drug level in brain to plasma in rat at 10 mg/kg, ip after 6 hrs; assay type: ADME, organism-based; parameters: dose 10 mg/kg, route intraperitoneal; settings: read-out: BPR
In short: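 Brain and plasma levels measured in rat 6 h after a 10 mg/kg ip dose; value is brain/plasma ratio.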

[21] = biological target: Histamine H1 receptor (Homo sapiens) (UniProt P35367); assay: Inhibition of human histamine H1 receptor at 10 uM
Sequence of Histamine H1 receptor (Homo sapiens) (P35367 whole entry): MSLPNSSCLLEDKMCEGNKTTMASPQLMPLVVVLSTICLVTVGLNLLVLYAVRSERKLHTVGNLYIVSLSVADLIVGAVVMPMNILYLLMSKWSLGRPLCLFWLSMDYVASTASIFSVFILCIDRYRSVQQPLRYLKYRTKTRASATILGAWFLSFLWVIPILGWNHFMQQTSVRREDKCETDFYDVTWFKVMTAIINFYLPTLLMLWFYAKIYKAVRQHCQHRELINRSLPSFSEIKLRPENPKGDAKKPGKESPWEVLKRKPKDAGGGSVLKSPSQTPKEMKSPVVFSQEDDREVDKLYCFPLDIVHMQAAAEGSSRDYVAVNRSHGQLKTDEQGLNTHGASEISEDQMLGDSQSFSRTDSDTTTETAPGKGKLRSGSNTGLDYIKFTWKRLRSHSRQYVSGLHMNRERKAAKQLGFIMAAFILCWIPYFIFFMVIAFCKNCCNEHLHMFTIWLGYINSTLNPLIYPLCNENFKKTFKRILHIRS
In short: (§3)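 Selectivity screen against human H1, H2 and H4 receptors; percent inhibition at 10 µM.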

[22] = biological target: T1, Muscarinic acetylcholine receptor M2 (Homo sapiens, UniProt P08172); assay: Inhibition of muscarinic M2 receptor
T1 sequence (P08172 whole entry): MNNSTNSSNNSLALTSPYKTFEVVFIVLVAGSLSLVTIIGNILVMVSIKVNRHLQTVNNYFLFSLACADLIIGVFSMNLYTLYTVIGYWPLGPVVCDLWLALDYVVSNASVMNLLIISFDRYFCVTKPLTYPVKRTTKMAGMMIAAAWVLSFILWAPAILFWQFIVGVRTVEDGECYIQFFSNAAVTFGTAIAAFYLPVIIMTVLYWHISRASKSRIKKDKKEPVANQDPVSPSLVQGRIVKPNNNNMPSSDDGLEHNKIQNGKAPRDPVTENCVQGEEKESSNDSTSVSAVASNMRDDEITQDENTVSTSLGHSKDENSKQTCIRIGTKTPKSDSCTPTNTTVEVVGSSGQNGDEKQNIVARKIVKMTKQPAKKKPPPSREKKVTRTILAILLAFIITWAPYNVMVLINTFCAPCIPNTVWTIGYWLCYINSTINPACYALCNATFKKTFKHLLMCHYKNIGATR

[23] = biological target: Histamine H4 receptor (Homo sapiens) (UniProt Q9H3N8); assay: Inhibition of human histamine H4 receptor at 10 uM; in short: as §3
[24] = biological target: Histamine H2 receptor (Homo sapiens) (UniProt P25021); assay: Inhibition of human histamine H2 receptor at 10 uM; in short: as §3
Sequence of Histamine H2 receptor (Homo sapiens) (P25021 whole entry): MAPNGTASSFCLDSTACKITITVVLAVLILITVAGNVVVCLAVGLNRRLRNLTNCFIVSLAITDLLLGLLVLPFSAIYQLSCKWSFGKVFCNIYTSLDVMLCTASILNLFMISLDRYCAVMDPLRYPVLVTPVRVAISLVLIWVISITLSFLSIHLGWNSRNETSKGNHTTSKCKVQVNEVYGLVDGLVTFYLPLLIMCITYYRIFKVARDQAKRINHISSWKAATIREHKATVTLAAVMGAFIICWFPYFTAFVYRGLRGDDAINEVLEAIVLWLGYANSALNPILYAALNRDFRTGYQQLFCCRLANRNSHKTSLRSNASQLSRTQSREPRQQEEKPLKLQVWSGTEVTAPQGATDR

[25] = Cmax in rat at 10 mg/kg, po; assay type: ADME, organism-based; parameters: dose 10 mg/kg, route oral; settings: in vivo; in short: as §2
[26] = Tmax in rat at 10 mg/kg, po; assay type: ADME, organism-based; parameters: dose 10 mg/kg, route oral; settings: in vivo; in short: as §2
[27] = AUC in rat at 10 mg/kg, po; assay type: ADME, organism-based; parameters: dose 10 mg/kg, route oral; settings: plasma; in short: as §2

Sequence of Histamine H3 receptor (Homo sapiens, UniProt Q9Y5N1) (Q9Y5N1 whole entry): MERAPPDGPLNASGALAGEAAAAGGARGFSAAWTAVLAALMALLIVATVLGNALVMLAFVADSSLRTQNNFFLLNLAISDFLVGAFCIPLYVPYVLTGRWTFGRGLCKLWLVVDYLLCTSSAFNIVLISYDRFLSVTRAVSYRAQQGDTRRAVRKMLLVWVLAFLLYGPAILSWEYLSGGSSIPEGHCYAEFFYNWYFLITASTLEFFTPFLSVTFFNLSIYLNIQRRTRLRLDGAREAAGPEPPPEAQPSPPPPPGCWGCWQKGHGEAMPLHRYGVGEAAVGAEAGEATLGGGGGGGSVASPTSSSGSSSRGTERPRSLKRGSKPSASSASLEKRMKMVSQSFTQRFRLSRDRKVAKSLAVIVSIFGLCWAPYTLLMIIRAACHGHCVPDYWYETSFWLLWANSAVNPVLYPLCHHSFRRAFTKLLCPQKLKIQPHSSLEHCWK

Structure (SMILES) | Ki (Histamine H3 receptor [1]) | Ki (Histamine H3 receptor [2]) | half-life [3] | IC50 [8] | half-life [10] | half-life [11] | half-life [12] | Vd [14] | Tmax [15] | AUC [16] | bioavailability [17] | Cmax [18] | clearance [19] | Kp at 6 h [20] | further results
Cc1nn(C)c(=O)cc1-c1ccc(OC2CCN(C3CCC3)CC2)cc1 | 4 nM | 8 nM | > 0.667 h | > 30000 nM | > 0.667 h | > 0.667 h | – | – | – | – | – | – | – | – | Cmax [4]: 107 ng/mL; Cmax (Rattus norvegicus [5]): 68 ng/mL; AUC [6]: 337 ng·h/mL; AUC (Rattus norvegicus [7]): 320 ng·h/mL; bioavailability [9]: 19%
Cc1cccnc1-n1nc(C)c(-c2ccc(OC3CCN(C4CCC4)CC3)cc2)cc1=O | 6 nM | 17 nM | – | > 30000 nM | – | – | 1.1 h | 1.1 L/kg | 2.3 h | 1860 ng·h/mL | 23% | 505 ng/mL | 11 mL/min/kg | 1 | IC50 [13]: > 30000 nM
Cc1nn(-c2ccccn2)c(=O)cc1-c1ccc(OC2CCN(C3CCC3)CC2)cc1 | 3 nM | 9 nM | > 0.667 h | > 30000 nM | > 0.667 h | > 0.667 h | 1.3 h | 1.4 L/kg | 3.2 h | 1500 ng·h/mL | 22% | 287 ng/mL | 13 mL/min/kg | 1.6 | inhibition [21]: < 30%; IC50 [22]: 340 nM; inhibition [23]: < 30%; inhibition [24]: < 30%

Further compounds by falling Ki (Histamine H3 receptor [1]), results first:

Ki (Histamine H3 receptor [1]) | Ki (Histamine H3 receptor [2]) | half-life [3] | IC50 [8] | half-life [10] | half-life [11] | half-life [12] | Vd [14] | Tmax [15] | AUC [16] | bioavailability [17] | Cmax [18] | clearance [19] | Kp at 6 h [20] | Structure (SMILES) | further results
3 nM | 8 nM | – | – | – | – | – | – | – | – | – | – | – | – | Cc1nn(-c2ccsc2)c(=O)cc1-c1ccc(OC2CCN(C3CCC3)CC2)cc1 | –
2.8 nM | 8.5 nM | – | – | – | – | – | 0.8 L/kg | – | – | – | – | – | 1.8 | C[C@@H]1CCCN1CCCOc1ccc(-c2cn[nH]c(=O)c2)cc1 | Cmax [25]: 446 ng/mL; Tmax [26]: 2 h; AUC [27]: 4210 ng·h/mL
